Results as given in paper PMC4180501 (Biochimica et biophysica acta, 2012).
Changes are numbered by the printed parent chain. pEC50, pKd: −log10 of the molar value.

Experiments:
GK-WT = target: T1, GK-WT (Homo sapiens, UniProt P35557); test: DSC thermal denaturation
T1 sequence (P35557 1-465): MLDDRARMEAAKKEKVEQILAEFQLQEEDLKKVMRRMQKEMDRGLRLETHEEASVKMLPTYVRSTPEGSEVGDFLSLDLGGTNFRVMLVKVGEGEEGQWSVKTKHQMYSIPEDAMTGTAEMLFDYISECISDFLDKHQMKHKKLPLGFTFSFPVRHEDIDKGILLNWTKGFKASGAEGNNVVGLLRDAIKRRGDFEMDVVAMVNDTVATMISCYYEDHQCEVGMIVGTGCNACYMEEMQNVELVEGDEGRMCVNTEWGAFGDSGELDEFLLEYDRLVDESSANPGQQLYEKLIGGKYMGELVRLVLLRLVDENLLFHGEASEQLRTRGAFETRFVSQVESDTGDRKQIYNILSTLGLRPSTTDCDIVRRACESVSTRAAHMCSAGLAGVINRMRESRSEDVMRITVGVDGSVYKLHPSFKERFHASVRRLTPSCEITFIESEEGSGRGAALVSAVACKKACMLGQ
In short: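 Wild-type recombinant human GK was run by DSC at 0.3 mg/ml (6 µM) in 5 mM phosphate, 100 mM KCl, pH 7.3, in buffer or 20% glycerol, with glucose up to 300 mM. The scan was 0.25 degree/min against a protein-free reference. Tm was plotted against glucose and fit to a hyperbola for EC50. Unfolding rate constant used k=vCp/(Qt−Q) to derive activation energy.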

GK-W167 (W99R/W257F) [1] = target: T2, GK-W167 (W99R/W257F) (Homo sapiens, UniProt P35557, W257F/W99R); test: D-glucose binding by tryptophan fluorescence titration; conditions: W-167, no GKA
T2 sequence (P35557 1-465 W99R/W257F): T1 sequence (P35557 1-465) with W99R, W257F

GK-W167 (W99R/W257F) [2] = target: T2, GK-W167 (W99R/W257F); test: DSC thermal denaturation; conditions: W-167 in buffer, 300 mM D-glucose
In short: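 Samples were degassed and scanned by DSC at 0.25 degree/min against a reference holding everything except protein. Tm and calorimetric ΔH were taken by integrating the Cp-vs-temperature thermogram; Cpm is the apparent heat capacity at the maximum.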

GK-W99 (W167F/W257F) [3] = target: T3, GK-W99 (W167F/W257F) (Homo sapiens, UniProt P35557, W167F/W257F); test: NADP+-coupled spectrophotometric kinetic assay; format: biochemical; conditions: W-99, no GKA
T3 sequence (P35557 1-465 W167F/W257F): T1 sequence (P35557 1-465) with W167F, W257F
In short: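 Recombinant human β-cell glucokinase single-Trp variant, expressed in E. coli as a GST fusion and sequence-verified. Catalytic parameters came from an NADP+-coupled spectrophotometric assay run with or without 30% glycerol. Hill coefficient and glucose S0.5 were obtained by fitting v/Vmax = [glucose]^H/(K′+[glucose]^H), with […].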

GK-W99 (W167F/W257F) [4] = target: T3, GK-W99 (W167F/W257F); test: D-glucose binding by tryptophan fluorescence titration; conditions: W-99, no GKA
[5] = GK-WT in 20% glycerol, 300 mM D-glucose
[6] = GK-WT in buffer, 300 mM D-glucose
[7] = GK-WT, 20% glycerol, 7.5 mM D-glucose
[8] = GK-WT, 20% glycerol, 50 mM D-glucose
[9] = GK-WT, 20% glycerol, 100 mM D-glucose
[10] = GK-WT, 20% glycerol, 200 mM D-glucose
[11] = GK-WT, buffer, 7.5 mM D-glucose
[12] = GK-WT, buffer, 100 mM D-glucose
[13] = GK-WT, buffer, 200 mM D-glucose

pEC50 (GK-WT; EC50 of glucose dependency of heat capacity (Cp), 20% glycerol, hyperbolic fit): 1.46
Cp^m (GK-WT; [5]): 222.2 kJ/mol/°C
ΔH thermal denaturation (GK-WT; [5]): 169 kcal/mol
Tm (GK-WT; GK-WT in 20% glycerol, 300 mM D-glucose, DSC): 56.9 °C
Cp^m (GK-WT; [6]): 130.5 kJ/mol/°C
ΔH thermal denaturation (GK-WT; [6]): 135 kcal/mol
Tm (GK-WT; GK-WT in buffer, 300 mM D-glucose, DSC): 52.2 °C
Cp^m (GK-WT; [7]): 148.1 kJ/mol/°C
Ea thermal denaturation (GK-WT; [7]): 175.3 kcal/mol
Tm (GK-WT; [7]): 52.6 °C
Cp^m (GK-WT; [8]): 186.2 kJ/mol/°C
Ea thermal denaturation (GK-WT; [8]): 190.1 kcal/mol
Tm (GK-WT; [8]): 54.8 °C
Cp^m (GK-WT; [9]): 196.2 kJ/mol/°C
Ea thermal denaturation (GK-WT; [9]): 193.6 kcal/mol
Tm (GK-WT; [9]): 55.5 °C
Cp^m (GK-WT; [10]): 212.5 kJ/mol/°C
Ea thermal denaturation (GK-WT; [10]): 190.1 kcal/mol
Tm (GK-WT; [10]): 56.3 °C
Ea thermal denaturation (GK-WT; GK-WT, 20% glycerol, 300 mM D-glucose): 189.3 kcal/mol
Cp^m (GK-WT; [11]): 63.2 kJ/mol/°C
Ea thermal denaturation (GK-WT; [11]): 120 kcal/mol
Tm (GK-WT; [11]): 48.0 °C
Cp^m (GK-WT; GK-WT, buffer, 25 mM D-glucose): 90.8 kJ/mol/°C
Ea thermal denaturation (GK-WT; GK-WT, buffer, 25 mM D-glucose): 134.4 kcal/mol
Tm (GK-WT; GK-WT, buffer, 25 mM D-glucose): 49.5 °C
Cp^m (GK-WT; GK-WT, buffer, 50 mM D-glucose): 101.7 kJ/mol/°C
Ea thermal denaturation (GK-WT; GK-WT, buffer, 50 mM D-glucose): 137.5 kcal/mol
Tm (GK-WT; GK-WT, buffer, 50 mM D-glucose): 50.0 °C
Cp^m (GK-WT; [12]): 109.6 kJ/mol/°C
Ea thermal denaturation (GK-WT; [12]): 136 kcal/mol
Tm (GK-WT; [12]): 50.9 °C
Cp^m (GK-WT; [13]): 128.4 kJ/mol/°C
Ea thermal denaturation (GK-WT; [13]): 140.3 kcal/mol
Tm (GK-WT; [13]): 52.2 °C
Ea thermal denaturation (GK-WT; GK-WT, buffer, 300 mM D-glucose): 137 kcal/mol
pKd (GK-W167 (W99R/W257F) [1]; 20% glycerol): 4.05
pKd (GK-W167 (W99R/W257F) [1]; no glycerol): 3.42
Cp^m (GK-W167 (W99R/W257F) [2]): 90.4 kJ/mol/°C
ΔH thermal denaturation (GK-W167 (W99R/W257F) [2]): 97.99 kcal/mol
Tm (GK-W167 (W99R/W257F) [2]; DSC): 53.4 °C
Glucose S0.5 (GK-W99 (W167F/W257F) [3]; 30% glycerol): 6.53 mM
kcat (GK-W99 (W167F/W257F) [3]; 30% glycerol): 6.10 s⁻¹
kcat/S0.5 (GK-W99 (W167F/W257F) [3]; 30% glycerol): 930 M⁻¹ s⁻¹
nH (Hill coefficient towards glucose) (GK-W99 (W167F/W257F) [3]; 30% glycerol): 1.52
Glucose S0.5 (GK-W99 (W167F/W257F) [3]; no glycerol): 21.0 mM
kcat (GK-W99 (W167F/W257F) [3]; no glycerol): 8.47 s⁻¹
kcat/S0.5 (GK-W99 (W167F/W257F) [3]; no glycerol): 400 M⁻¹ s⁻¹
nH (Hill coefficient towards glucose) (GK-W99 (W167F/W257F) [3]; no glycerol): 1.24
pKd (GK-W99 (W167F/W257F) [4]; 20% glycerol): 2.39
pKd (GK-W99 (W167F/W257F) [4]; no glycerol): 1.73
Compound: OC[C@H]1OC(O)[C@H](O)[C@@H](O)[C@@H]1O (stereo partly drawn) [D-glucose]
